Laboratory results published in ChEMBL document CHEMBL1121715, “New antiarrhythmic agents. 4. 1'-(Aminoalkyl)-1,2,3,4-tetrahydronaphthalene-1-spiro-3'-pyrrolidine-2',5'-dione derivatives” (J Med Chem, 1981).

Columns and labels:
Mus musculus [1] = species: Mus musculus; experiment: Percentage toxicity measured as convulsions.; format: organism-based; details: in vivo
Procedure, shortened: (§1)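 Mice (groups of 10) were dosed sc with drug in 0.9% saline and watched for 20 min for overt toxicity (ataxia, convulsions, loss of righting reflex, death) before chloroform exposure.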

[2] = Percentage toxicity measured as death of mice.; format: organism-based; set-up: concentration or dose not given beside the values; details: mouse, in vivo; read-out: Death
Mus musculus [3] = species: Mus musculus; experiment: Percentage toxicity measured as loss of righting reflex.; format: organism-based; details: in vivo; procedure, shortened: as §1
Mus musculus [4] = species: Mus musculus; experiment: Percentage toxicity measured as ataxia.; format: organism-based; details: in vivo; procedure, shortened: as §1
Mus musculus [5] = experiment: Protection against chloroform induced arrhythmias in mice after subcutaneous administration at 100 mg/kg dose.; format: functional
Procedure, shortened: (§2)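 Groups of 10 unanesthetized mice got sc injection of drug in 0.9% saline. After 20 min observation they were placed one by one in chloroform-vapor-saturated air. When breathing stopped, the thorax was opened and the heart inspected by eye; coordinated ventricular contractions counted as protected.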

Mus musculus [6] = experiment: Protection against chloroform induced arrhythmias was measured in mice after sc administration at given dose; format: functional; procedure, shortened: as §2
Mus musculus [7] = experiment: Ataxia was measured in mice after sc administration at given dose; format: functional
Procedure, shortened: (§3)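 Mice in groups of 10 received drug sc in 0.9% saline and were watched 20 min for overt toxicity before chloroform exposure. At least three doses were given.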

Mus musculus [8] = experiment: Protection against chloroform induced arrhythmias was measured in mice after sc administration at given dose.; format: functional; procedure, shortened: as §2
Mus musculus [9] = experiment: Ataxia was measured in mice after sc administration at given dose.; format: functional; procedure, shortened: as §3
Canis familiaris [10] = experiment: MABP value was measured in anesthetized dog at 0.32+/-0.11 dose.; format: functional, Canis lupus familiaris
Canis familiaris [11] = experiment: Ventricular rate was measured in anesthetized dog at 0.32+/-0.11 dose; format: functional, Canis lupus familiaris, Heart; details: in the assay text read “unanesthetized” for “anesthetized”
Procedure, shortened: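 Adult female dogs (6.7–14.5 kg) had ventricular arrhythmias from two-stage ligation of the left anterior descending coronary artery the day before. Ventricular rate (bpm) was read at maximal antiarrhythmic effect against cumulative dose.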

Canis familiaris [12] = species: Canis familiaris; experiment: The dose at which toxicity was measured.; format: organism-based, Canis lupus familiaris; details: dog, in vivo
Procedure, shortened: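 Adult female dogs (6.7–14.5 kg) had two-stage ligation of the left anterior descending coronary artery the day before testing. After control ventricular rate, % ectopic beats and mean arterial pressure were recorded, the drug (HCl salt, isotonic solution) was infused iv without anesthesia at 0.1, 0.5 or 1.0 (mg/kg)/min, mostly 0.5. Infusion continued until the arrhythmia was abolished or cardiovascular/CNS toxicity appeared. Cumulative dose is given in mmol/kg; toxicity included convulsion and P-R prolongation ≥25%.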

Canis familiaris [13] = experiment: % ectopic beats was measured in unanesthetized dog at 0.32+/-0.11 dose; 2+/-2
[14] = Mus musculus, sc, read-out: ED50

## CCN(CC)CCCN1C(=O)CC(c2ccccc2)C1=O (stereo not drawn)
Mus musculus [1]
  Convulsion: 0%
[2]
  mortality: 0%
Mus musculus [3]
  Loss of righting reflex: 0%
Mus musculus [4]
  Ataxia: 0%
Mus musculus [5]
  Protection: 30%

## CN(CCO)CCN1C(=O)CC2(CCCc3ccccc32)C1=O (stereo not drawn)
Mus musculus [1]
  Convulsion: 0%
[2]
  mortality: 0%
Mus musculus [3]
  Loss of righting reflex: 0%
Mus musculus [4]
  Ataxia: 0%
Mus musculus [5]
  Protection: 30%

## CCN(CC)CCCN1C(=O)CC2(CCCc3ccc(C)cc32)C1=O (stereo not drawn)
Mus musculus [6]
  ED50: 210 µmol/kg
Mus musculus [1]
  Convulsion: 0%
[2]
  mortality: 0%
Mus musculus [3]
  Loss of righting reflex: 0%
Mus musculus [4]
  Ataxia: 0%
Mus musculus [5]
  Protection: 70%

## CCN(CC)C(C)CCN1C(=O)CC2(CCCc3ccc(O)cc32)C1=O (stereo not drawn)
Mus musculus [6]
  ED50: 80 µmol/kg
Mus musculus [1]
  Convulsion: 100%
[2]
  mortality: 20%
Mus musculus [3]
  Loss of righting reflex: 100%
Mus musculus [4]
  Ataxia: 100%
Mus musculus [7]
  ED50: 80 µmol/kg
Mus musculus [5]
  Protection: 80%

## CCCC1(c2ccccc2)CC(=O)N(CCN(C)C)C1=O (stereo not drawn)
Mus musculus [1]
  Convulsion: 0%
Mus musculus [8]; [14]
  ED50: 390 µmol/kg
[2]
  mortality: 0%
Mus musculus [3]
  Loss of righting reflex: 0%
Mus musculus [4]
  Ataxia: 100%
Mus musculus [9]
  ED50: 270 µmol/kg
Mus musculus [5]
  Protection: 40%

## CCN(CC)CCCN1C(=O)CC2(CCCc3ccc(OC(C)C)cc32)C1=O (stereo not drawn)
Mus musculus [6]
  ED50: 140 µmol/kg
Mus musculus [1]
  Convulsion: 100%
[2]
  mortality: 0%
Mus musculus [3]
  Loss of righting reflex: 0%
Mus musculus [4]
  Ataxia: 100%
Mus musculus [7]
  ED50: 110 µmol/kg
Mus musculus [5]
  Protection: 90%

## O=C1NC(=O)C(C2CCc3ccccc3C2)N1 (stereo not drawn)
Mus musculus [1]
  Convulsion: 0%
[2]
  mortality: 0%
Mus musculus [3]
  Loss of righting reflex: 0%
Mus musculus [4]
  Ataxia: 0%
Mus musculus [5]
  Protection: 20%

## CN(CCO)CCN1C(=O)CC2(CCc3ccccc3C2)C1=O (stereo not drawn)
Mus musculus [1]
  Convulsion: 40%
[2]
  mortality: 0%
Mus musculus [3]
  Loss of righting reflex: 0%
Mus musculus [4]
  Ataxia: 100%
Mus musculus [5]
  Protection: 30%

## CCN(CC)CCCN1C(=O)CC2(CCCc3ccc(Cl)cc32)C1=O (stereo not drawn)
Mus musculus [6]
  ED50: 160 µmol/kg
Mus musculus [1]
  Convulsion: 0%
[2]
  mortality: 0%
Mus musculus [3]
  Loss of righting reflex: 0%
Mus musculus [4]
  Ataxia: 100%
Mus musculus [7]
  ED50: 110 µmol/kg
Mus musculus [5]
  Protection: 90%

## CN(CCO)CCCCN1C(=O)CC2(CCCc3ccccc32)C1=O (stereo not drawn)
Mus musculus [1]
  Convulsion: 0%
[2]
  mortality: 0%
Mus musculus [3]
  Loss of righting reflex: 0%
Mus musculus [4]
  Ataxia: 0%
Mus musculus [5]
  Protection: 10%

## CN(CCO)CCCN1C(=O)CC2(CCCc3ccccc32)C1=O (stereo not drawn)
Mus musculus [6]
  ED50: 560 µmol/kg
Mus musculus [1]
  Convulsion: 0%
[2]
  mortality: 0%
Mus musculus [3]
  Loss of righting reflex: 0%
Mus musculus [4]
  Ataxia: 0%
Mus musculus [7]
  ED50: 760 µmol/kg
Mus musculus [5]
  Protection: 30%

## CCN(CC)CCCN1C(=O)CC2(CCCc3cc(OC)ccc32)C1=O (stereo not drawn)
[2]
  mortality: 0%
Mus musculus [3]
  Loss of righting reflex: 0%
Mus musculus [4]
  Ataxia: 100%
Mus musculus [5]
  Protection: 40%

## CCN(CC)C(C)CCN1C(=O)CC2(CCCc3cc(OC)ccc32)C1=O (stereo not drawn)
Mus musculus [1]
  Convulsion: 0%
[2]
  mortality: 0%
Mus musculus [3]
  Loss of righting reflex: 0%
Mus musculus [4]
  Ataxia: 60%
Mus musculus [5]
  Protection: 0%

## CCN(CC)C(C)CN1C(=O)CC2(CCCc3ccc(O)cc32)C1=O (stereo not drawn)
Mus musculus [1]
  Convulsion: 0%
[2]
  mortality: 0%
Mus musculus [3]
  Loss of righting reflex: 0%
Mus musculus [4]
  Ataxia: 50%
Mus musculus [5]
  Protection: 60%

## COCCN(C)CCCN1C(=O)CC2(CCCc3ccccc32)C1=O (stereo not drawn)
Mus musculus [1]
  Convulsion: 100%
[2]
  mortality: 0%
Mus musculus [3]
  Loss of righting reflex: 100%
Mus musculus [4]
  Ataxia: 100%
Mus musculus [5]
  Protection: 30%

## COc1ccc2c(c1)CCCC21CC(=O)N(CCN(C)C)C1=O (stereo not drawn)
Mus musculus [1]
  Convulsion: 0%
[2]
  mortality: 0%
Mus musculus [3]
  Loss of righting reflex: 0%
Mus musculus [4]
  Ataxia: 100%
Mus musculus [5]
  Protection: 20%

## CCN(CC)CCCCN1C(=O)CC2(CCCc3ccccc32)C1=O (stereo not drawn)
Mus musculus [6]
  ED50: 180 µmol/kg
Mus musculus [1]
  Convulsion: 0%
[2]
  mortality: 0%
Mus musculus [3]
  Loss of righting reflex: 0%
Mus musculus [4]
  Ataxia: 100%
Mus musculus [7]
  ED50: 180 µmol/kg
Mus musculus [5]
  Protection: 90%

## CCN(CC)C(C)CN1C(=O)CC2(CCCc3ccccc32)C1=O (stereo not drawn)
Mus musculus [1]
  Convulsion: 100%
[2]
  mortality: 0%
Mus musculus [3]
  Loss of righting reflex: 0%
Mus musculus [4]
  Ataxia: 100%
Mus musculus [5]
  Protection: 50%

## O=C1CC2(CCCc3ccccc32)C(=O)N1CCCN1CCOCC1 (stereo not drawn)
Mus musculus [1]
  Convulsion: 0%
[2]
  mortality: 0%
Mus musculus [3]
  Loss of righting reflex: 0%
Mus musculus [4]
  Ataxia: 100%
Mus musculus [5]
  Protection: 20%

## CCN(CC)CCCN1C(=O)CC2(CCCc3ccccc32)C1=O (stereo not drawn)
Mus musculus [6]
  ED50: 200 µmol/kg
Mus musculus [1]
  Convulsion: 0%
[2]
  mortality: 0%
Mus musculus [3]
  Loss of righting reflex: 0%
Mus musculus [4]
  Ataxia: 100%
Mus musculus [7]
  ED50: 190 µmol/kg
Mus musculus [5]
  Protection: 80%

## CCN(CC)CCCCN1C(=O)CC2(CCCc3cc(O)ccc32)C1=O (stereo not drawn)
Mus musculus [1]
  Convulsion: 0%
Mus musculus [8]; [14]
  ED50: 260 µmol/kg
[2]
  mortality: 0%
Mus musculus [3]
  Loss of righting reflex: 0%
Mus musculus [4]
  Ataxia: 0%
Mus musculus [5]
  Protection: 70%

## NCCCCCN1C(=O)CC2(CCCc3ccccc32)C1=O (stereo not drawn)
Mus musculus [1]
  Convulsion: 0%
[2]
  mortality: 0%
Mus musculus [3]
  Loss of righting reflex: 0%
Mus musculus [4]
  Ataxia: 0%
Mus musculus [5]
  Protection: 20%

## CCN(CC)C(C)CCN1C(=O)CC2(CCCc3ccccc32)C1=O (stereo not drawn)
Mus musculus [1]
  Convulsion: 0%
[2]
  mortality: 0%
Mus musculus [3]
  Loss of righting reflex: 0%
Mus musculus [4]
  Ataxia: 100%
Mus musculus [5]
  Protection: 40%

## COc1ccc2c(c1)CCCC21CC(=O)N(CCCN(C)C)C1=O (stereo not drawn)
Mus musculus [1]
  Convulsion: 0%
[2]
  mortality: 0%
Mus musculus [3]
  Loss of righting reflex: 0%
Mus musculus [4]
  Ataxia: 100%
Mus musculus [5]
  Protection: 0%

## CCN(CC)CCCCCN1C(=O)CC2(CCCc3ccccc32)C1=O (racemic)
Mus musculus [1]
  Convulsion: 0%
Mus musculus [8]; [14]
  ED50: 240 µmol/kg
[2]
  mortality: 0%
Mus musculus [3]
  Loss of righting reflex: 0%
Mus musculus [4]
  Ataxia: 0%
Mus musculus [5]; 100 mg/kg
  Protection: 80%

## CCN(CC)CCCCCN1C(=O)CC2(CCCc3ccccc32)C1=O (single isomer, unassigned; (+))
Mus musculus [8]
  ED50: 210 µmol/kg
Mus musculus [5]; 100 mg/kg
  Protection: 50%

## CCN(CC)CCCCCN1C(=O)CC2(CCCc3ccccc32)C1=O (single isomer, unassigned; (-))
Mus musculus [1]
  Convulsion: 30%
Mus musculus [8]
  ED50: 160 µmol/kg
Mus musculus [4]
  Ataxia: 100%
Mus musculus [5]; 100 mg/kg
  Protection: 90%

## Cc1cccc(C)c1NC(=O)C(C)N (stereo not drawn) [TOCAINIDE]
Canis familiaris [10]
  MABP: 108 mmHg
Canis familiaris [11]
  Ventricular rate: 148 beats min-1
Mus musculus [1]
  Convulsion: 0%
Canis familiaris [12]
  Cumulative dose: 0.3
Mus musculus [8]; [14]
  ED50: 1300 µmol/kg
[2]
  mortality: 0%
Mus musculus [3]
  Loss of righting reflex: 0%
Canis familiaris [13]
  Ectopic beats: 2%
Mus musculus [4]
  Ataxia: 10%
Mus musculus [9]
  ED50: 760 µmol/kg
Mus musculus [5]
  Protection: 20%
